Assay results taken from ChEMBL document CHEMBL1811814, “Synthesis and evaluation of indole, pyrazole, chromone and pyrimidine based conjugates for tumor growth inhibitory activities--development of highly efficacious cytotoxic agents” (Eur J Med Chem, 2010).

Experiments:
Format in all cases: functional
Set-up in all cases: scale not given: the % may be the effect or the level left
NCI/ADR-RES = experiment: Growth inhibition of human NCI/ADR-RES cells assessed tumor cell growth at 10^-5 M
Method in brief: (§1)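 NCI 60-human-tumor-cell-line panel screen. Each compound was tested at a single concentration of 10^-5 M, and percent growth of tumor cells was recorded for each cell line. Growth inhibition was expressed from these percent-growth values.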

[1] = Growth inhibition of human Hs 578T cells assessed tumor cell growth at 10^-5 M; method in brief: as §1
NCI-H226 = experiment: Growth inhibition of human NCI-H226 cells assessed tumor cell growth at 10^-5 M; method in brief: as §1
HOP-92 = experiment: Growth inhibition of human HOP92 cells assessed tumor cell growth at 10^-5 M; method in brief: as §1
OVCAR-5 = experiment: Growth inhibition of human OVCAR5 cells assessed tumor cell growth at 10^-5 M; method in brief: as §1
MOLT-4 = experiment: Growth inhibition of human MOLT4 cells assessed tumor cell growth at 10^-5 M; method in brief: as §1
NCI-H322M = experiment: Growth inhibition of human NCI-H322M cells assessed tumor cell growth at 10^-5 M; method in brief: as §1
SNB-75 = experiment: Growth inhibition of human SNB75 cells assessed tumor cell growth at 10^-5 M
Method in brief: (§2)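 Single-dose screen at 10^-5 M across the 60 human tumor cell line panel, run to NCI standards. The value is the percent growth of each cell line in the presence of compound. Compounds active at this dose moved on to five-concentration testing (10^-4 to 10^-8 M).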

SF-295 = experiment: Growth inhibition of human SF295 cells assessed tumor cell growth at 10^-5 M; method in brief: as §1
RXF 393 = experiment: Growth inhibition of human RXF393 cells assessed tumor cell growth at 10^-5 M; method in brief: as §1
MDA-MB-435 = experiment: Growth inhibition of human MDA-MB-435 cells assessed tumor cell growth at 10^-5 M; method in brief: as §1
NCI-H23 = experiment: Growth inhibition of human NCI-H23 cells assessed tumor cell growth at 10^-5 M; method in brief: as §1
NCI-H522 = experiment: Growth inhibition of human NCI-H522 cells assessed tumor cell growth at 10^-5 M; method in brief: as §1
UO-31 = experiment: Growth inhibition of human UO31 cells assessed tumor cell growth at 10^-5 M; method in brief: as §2
A549 = experiment: Growth inhibition of human A549 cells assessed tumor cell growth at 10^-5 M; method in brief: as §1
COLO 205 = experiment: Growth inhibition of human COLO205 cells assessed tumor cell growth at 10^-5 M; method in brief: as §1
UACC-62 = experiment: Growth inhibition of human UACC62 cells assessed tumor cell growth at 10^-5 M; method in brief: as §2
SW-620 = experiment: Growth inhibition of human SW620 cells assessed tumor cell growth at 10^-5 M; method in brief: as §2
MDA-MB-231 = experiment: Growth inhibition of human MDA-MB-231 cells assessed tumor cell growth at 10^-5 M; method in brief: as §1
K562 = experiment: Growth inhibition of human K562 cells assessed tumor cell growth at 10^-5 M; method in brief: as §1
Malme-3M = experiment: Growth inhibition of human MALME-3M cells assessed tumor cell growth at 10^-5 M; method in brief: as §1
MCF7 = experiment: Growth inhibition of human MCF7 cells assessed tumor cell growth at 10^-5 M; method in brief: as §1
TK-10 = experiment: Growth inhibition of human TK10 cells assessed tumor cell growth at 10^-5 M; method in brief: as §2
HT-29 = experiment: Growth inhibition of human HT-29 cells assessed tumor cell growth at 10^-5 M; method in brief: as §1
T47D = experiment: Growth inhibition of human T47D cells assessed tumor cell growth at 10^-5 M; method in brief: as §2
OVCAR-8 = experiment: Growth inhibition of human OVCAR8 cells assessed tumor cell growth at 10^-5 M; method in brief: as §1
SK-MEL-28 = experiment: Growth inhibition of human SK-MEL-28 cells assessed tumor cell growth at 10^-5 M; method in brief: as §1
BT-549 = experiment: Growth inhibition of human BT549 cells assessed tumor cell growth at 10^-5 M; method in brief: as §1
HOP-62 = experiment: Growth inhibition of human HOP62 cells assessed tumor cell growth at 10^-5 M; method in brief: as §1
KM12 = experiment: Growth inhibition of human KM12 cells assessed tumor cell growth at 10^-5 M; method in brief: as §1
HL-60(TB) = experiment: Growth inhibition of human HL-60(TB) cells assessed tumor cell growth at 10^-5 M
Method in brief: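 HL-60(TB), part of the 60-line panel, tested at a single concentration of 10^-5 M. The read-out is percent tumor cell growth relative to untreated growth.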

SF-268 = experiment: Growth inhibition of human SF268 cells assessed tumor cell growth at 10^-5 M; method in brief: as §1
DU-145 = experiment: Growth inhibition of human DU145 cells assessed tumor cell growth at 10^-5 M; method in brief: as §1
SN12C = experiment: Growth inhibition of human SN12C cells assessed tumor cell growth at 10^-5 M; method in brief: as §1
SF-539 = experiment: Growth inhibition of human SF539 cells assessed tumor cell growth at 10^-5 M; method in brief: as §1
CAKI-1 = experiment: Growth inhibition of human Caki1 cells assessed tumor cell growth at 10^-5 M; method in brief: as §1
SK-MEL-2 = experiment: Growth inhibition of human SK-MEL-2 cells assessed tumor cell growth at 10^-5 M; method in brief: as §1
A498 = experiment: Growth inhibition of human A498 cells assessed tumor cell growth at 10^-5 M; method in brief: as §1
HCC 2998 = experiment: Growth inhibition of human HCC2998 cells assessed tumor cell growth at 10^-5 M; method in brief: as §1
786-0 = experiment: Growth inhibition of human 786-0 cells assessed tumor cell growth at 10^-5 M; method in brief: as §1
SK-MEL-5 = experiment: Growth inhibition of human SK-MEL-5 cells assessed tumor cell growth at 10^-5 M; method in brief: as §1
NCI-H460 = experiment: Growth inhibition of human NCI-H460 cells assessed tumor cell growth at 10^-5 M; method in brief: as §1
SNB-19 = experiment: Growth inhibition of human SNB19 cells assessed tumor cell growth at 10^-5 M; method in brief: as §2
M14 = experiment: Growth inhibition of human M14 cells assessed tumor cell growth at 10^-5 M; method in brief: as §1
UACC-257 = experiment: Growth inhibition of human UACC257 cells assessed tumor cell growth at 10^-5 M; method in brief: as §2
LOX IMVI = experiment: Growth inhibition of human LOXIMVI cells assessed tumor cell growth at 10^-5 M; method in brief: as §1
OVCAR-3 = experiment: Growth inhibition of human OVCAR3 cells assessed tumor cell growth at 10^-5 M; method in brief: as §1
CCRF-CEM = experiment: Growth inhibition of human CCRF-CEM cells assessed tumor cell growth at 10^-5 M; method in brief: as §1
MDA-MB-468 = experiment: Growth inhibition of human MDA-MB-468 cells assessed tumor cell growth at 10^-5 M; method in brief: as §1
SK-OV-3 = experiment: Growth inhibition of human SKOV3 cells assessed tumor cell growth at 10^-5 M; method in brief: as §1
EKVX = experiment: Growth inhibition of human EKVX cells assessed tumor cell growth at 10^-5 M; method in brief: as §1
IGROV-1 = experiment: Growth inhibition of human IGROV1 cells assessed tumor cell growth at 10^-5 M; method in brief: as §1
HCT-15 = experiment: Growth inhibition of human HCT15 cells assessed tumor cell growth at 10^-5 M; method in brief: as §1
U-251 = experiment: Growth inhibition of human U251 cells assessed tumor cell growth at 10^-5 M; method in brief: as §2
PC-3 = experiment: Growth inhibition of human PC3 cells assessed tumor cell growth at 10^-5 M; method in brief: as §1
OVCAR-4 = experiment: Growth inhibition of human OVCAR4 cells assessed tumor cell growth at 10^-5 M; method in brief: as §1
HCT-116 = experiment: Growth inhibition of human HCT116 cells assessed tumor cell growth at 10^-5 M; method in brief: as §1
ACHN = experiment: Growth inhibition of human ACHN cells assessed tumor cell growth at 10^-5 M; method in brief: as §1

C=CCn1cc(/C=C2\C(=O)N(c3cccc(Cl)c3)N=C2C)c2ccccc21
Activity (NCI/ADR-RES): 91.67% | Activity [1]: 97.36% | Activity (NCI-H226): 70.94% | Activity (HOP-92): 72.84% | Activity (OVCAR-5): 86.3% | Activity (MOLT-4): 75.53% | Activity (NCI-H322M): 79.41% | Activity (SNB-75): 71.75% | Activity (SF-295): 89.63% | Activity (RXF 393): 90.86% | Activity (MDA-MB-435): 84.21% | Activity (NCI-H23): 75.8% | Activity (NCI-H522): 104.32% | Activity (UO-31): 74.52% | Activity (A549): 104.05% | Activity (COLO 205): 113.25% | Activity (UACC-62): 69.6% | Activity (SW-620): 97.77% | Activity (MDA-MB-231): 84.32% | Activity (K562): 77.68% | Activity (Malme-3M): 106.35% | Activity (MCF7): 79.85% | Activity (TK-10): 110.49% | Activity (HT-29): 105.44% | Activity (T47D): 69.36% | Activity (OVCAR-8): 88.73% | Activity (SK-MEL-28): 97.08% | Activity (BT-549): 89.1% | Activity (HOP-62): 102.06% | Activity (KM12): 90.06% | Activity (HL-60(TB)): 99.5% | Activity (SF-268): 101.01% | Activity (DU-145): 101.89% | Activity (SN12C): 101.52% | Activity (SF-539): 97.52% | Activity (CAKI-1): 73.37% | Activity (SK-MEL-2): 100.76% | Activity (A498): 69.09% | Activity (HCC 2998): 103.61% | Activity (786-0): 115.97% | Activity (SK-MEL-5): 85.6% | Activity (NCI-H460): 91.1% | Activity (SNB-19): 109.63% | Activity (M14): 96.28% | Activity (UACC-257): 88.64% | Activity (LOX IMVI): 90.56% | Activity (OVCAR-3): 116.71% | Activity (CCRF-CEM): 94.38% | Activity (MDA-MB-468): 84.91% | Activity (SK-OV-3): 94.6% | Activity (EKVX): 54.36% | Activity (IGROV-1): 98.62% | Activity (HCT-15): 96.63% | Activity (U-251): 98.8% | Activity (PC-3): 101.22% | Activity (OVCAR-4): 82.6% | Activity (HCT-116): 89.43% | Activity (ACHN): 94.59%
